In assay [1] the test system is Enterococcus faecalis. Put plainly: Antibacterial activity against Enterococcus faecalis ATCC 29212 assessed as reduction in bacterial growth incubated for 48 hrs by broth microdilution method. In kind it is functional. The method, boiled down:
(§1)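 Cation-adjusted Mueller-Hinton broth microdilution per EUCAST, modified; compounds from DMSO stocks, final DMSO ≤1% v/v; scale starting from 0.49 µM. Static incubation at 35 ± 2 °C, dark, humidified, read at 24 and 48 h. MIC = lowest concentration with no visible growth by eye; duplicates, parallel readings within one dilution step; growth and medium/DMSO controls included.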

Assay [2] relates to Escherichia coli. The assay can be described thus: Antibacterial activity against Escherichia coli ATCC 25922 assessed as reduction in bacterial growth incubated for 48 hrs by broth microdilution method. It is filed as functional. The method, boiled down: as §1
On the technique in general: Dilution methods test growth across graded concentrations, often in twofold steps.

For assay [3], the system named is Enterococcus faecalis. Put plainly: Antibacterial activity against Enterococcus faecalis ATCC 29212 assessed as reduction in bacterial growth incubated for 24 hrs by broth microdilution method. In kind it is functional. The method, boiled down:
as §1

Assay [4] relates to Staphylococcus aureus. Put plainly: Antibacterial activity against Staphylococcus aureus ATCC 29213 assessed as reduction in bacterial growth incubated for 48 hrs by broth microdilution method. It is filed as functional. The method, boiled down:
as §1

A further assay concerns HepG2. Put plainly: Cytotoxicity against human HepG2 cells assessed as reduction in cell viability incubated for 24 hrs by cell-titer 96 aqueous one solution cell proliferation assay. It is filed as functional, cell-based. As to conditions: HepG2, 24 h.
The subject of assay [5] is Escherichia coli. Put plainly: Antibacterial activity against Escherichia coli ATCC 25922 assessed as reduction in bacterial growth incubated for 24 hrs by broth microdilution method. It is filed as functional. The method, boiled down: as §1
The test system of assay [6] is Staphylococcus aureus. The assay can be described thus: Antibacterial activity against Staphylococcus aureus ATCC 29213 assessed as reduction in bacterial growth incubated for 24 hrs by broth microdilution method. In kind it is functional. The method, boiled down: as §1
For assay [7], the system named is Staphylococcus aureus. The assay can be described thus: Antibacterial activity against methicillin-resistant Staphylococcus aureus ATCC 43300 assessed as reduction in bacterial growth incubated for 48 hrs by broth microdilution method. In kind it is functional. The method, boiled down:
(§2)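 EUCAST-based broth microdilution in cation-adjusted Mueller-Hinton broth. DMSO stocks, final DMSO ≤1% v/v, concentration scale starting from 0.49 µM. Static incubation at 35 ± 2 °C, dark and humidified. Run in duplicate, accepted only if parallel MICs differ by at most one dilution step. MIC is the lowest concentration with no visible growth by naked eye.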

In assay [8] the test system is Staphylococcus epidermidis. The assay can be described thus: Antibacterial activity against Staphylococcus epidermidis ATCC 12228 assessed as reduction in bacterial growth incubated for 24 hrs by broth microdilution method. It is filed as functional. The method, boiled down:
as §1

The subject of assay [9] is Staphylococcus aureus. The assay can be described thus: Antibacterial activity against methicillin-resistant Staphylococcus aureus ATCC 43300 assessed as reduction in bacterial growth incubated for 24 hrs by broth microdilution method. It is filed as functional. The method in brief:
as §2

The subject of assay [10] is Staphylococcus epidermidis. Put plainly: Antibacterial activity against Staphylococcus epidermidis ATCC 12228 assessed as reduction in bacterial growth incubated for 48 hrs by broth microdilution method. It is filed as functional. The method in brief:
as §1

Each structure is given as a SMILES string. Converted amounts (≈) assume the structure as drawn.

One may read the MIC as the smallest concentration in the dilution series that meets the test's criterion for growth inhibition. A word on the IC50: it is the concentration needed to halve the response being measured.

Turning to `O=C(NNC(=O)c1cc(I)cc(I)c1O)c1ccc(F)cc1`, the MIC was 500 µM (≈ 263 µg/mL) in the assay with Enterococcus faecalis [1]; above 500 µM in the assay on Escherichia coli [2]; 500 µM (≈ 263 µg/mL) with Enterococcus faecalis [3]; 500 µM (≈ 263 µg/mL) in the assay with Staphylococcus aureus [4]; above 500 µM in the assay on Escherichia coli [5]; 500 µM (≈ 263 µg/mL) in the assay on Staphylococcus aureus [6]. Besides, the MIC (in the assay with Staphylococcus aureus [7]; in assay [8]; in the assay with Staphylococcus aureus [9]; in [10]) was 500 µM (≈ 263 µg/mL) in each case. Also, in the assay with HepG2, the IC50 worked out at 87 µM.
In the case of `CC(C)(C)c1ccc(C(=O)N/N=C/c2cc(I)cc(I)c2O)cc1`, the MIC with Enterococcus faecalis [1], in the assay on Escherichia coli [2], in the assay with Enterococcus faecalis [3], with Staphylococcus aureus [4], with Escherichia coli [5] and in the assay on Staphylococcus aureus [6] was above 500 µM in each case. Moreover, the minimum inhibitory concentration (MIC) (in the assay on Staphylococcus aureus [7]; in assay [8]; in the assay on Staphylococcus aureus [9]; in assay [10]) was above 500 µM throughout. Further, the half-maximal inhibitory concentration (IC50) with HepG2 is 41.6 µM.
`CC(C)(C)c1ccc(C(=O)NNC(=O)c2cc(I)cc(I)c2O)cc1`: the MIC with Enterococcus faecalis [1], in the assay with Escherichia coli [2], in the assay with Enterococcus faecalis [3], with Staphylococcus aureus [4], with Escherichia coli [5] and with Staphylococcus aureus [6] was above 500 µM in each case. Further, the MIC (in the assay on Staphylococcus aureus [7]; in [8]; in the assay with Staphylococcus aureus [9]; in assay [10]) was above 500 µM each time. In addition, the IC50 in the assay on HepG2 came to 87.3 µM.
Turning to `O=C(N/N=C/c1cc(I)c(O)c(I)c1)c1ccccc1`, the MIC in the assay on Enterococcus faecalis [1] is above 500 µM; in the assay on Escherichia coli [2], above 500 µM; in the assay with Enterococcus faecalis [3], above 500 µM; in the assay on Staphylococcus aureus [4] it was 250 µM (≈ 123 µg/mL); with Escherichia coli [5], above 500 µM; in the assay with Staphylococcus aureus [6], 250 µM (≈ 123 µg/mL). Also, the MIC in the assay on Staphylococcus aureus [7] was above 500 µM; in assay [8], above 500 µM; in the assay with Staphylococcus aureus [9], 500 µM (≈ 246 µg/mL); in assay [10], above 500 µM. For the same compound, the IC50 in the assay with HepG2 came out at 191 µM.
Consider `O=C(NNC(=O)c1cc(I)cc(I)c1O)c1ccc([N+](=O)[O-])cc1`, for which the half-inhibitory concentration (IC50) in the assay on HepG2 worked out at 159 µM.
On to `Cc1ccc(C(=O)N/N=C/c2cc(I)c(O)c(I)c2)cc1`, for which the minimal inhibitory concentration (MIC) with Enterococcus faecalis [1] is above 500 µM; in the assay with Escherichia coli [2], above 500 µM; in the assay on Enterococcus faecalis [3], above 500 µM; in the assay on Staphylococcus aureus [4], 500 µM (≈ 253 µg/mL); with Escherichia coli [5], above 500 µM; in the assay with Staphylococcus aureus [6] it was 250 µM (≈ 127 µg/mL). For the same compound, the minimal inhibitory concentration (MIC) (in the assay on Staphylococcus aureus [7]; in assay [8]; in the assay with Staphylococcus aureus [9]; in [10]) was above 500 µM throughout. In the assay on HepG2, the IC50 is above 100 µM.
As to `O=C(N/N=C/c1cc(I)cc(I)c1O)c1ccc(I)cc1`, the minimum inhibitory concentration (MIC) with Enterococcus faecalis [1], with Escherichia coli [2], with Enterococcus faecalis [3], in the assay with Staphylococcus aureus [4], with Escherichia coli [5] and in the assay on Staphylococcus aureus [6] was above 125 µM in each case. Further, the MIC (in the assay on Staphylococcus aureus [7]; in assay [8]; in the assay with Staphylococcus aureus [9]; in assay [10]) was above 125 µM in each case. Besides, the IC50 in the assay on HepG2 was found to be 31.8 µM.
In the case of `O=C(NNCc1cc(I)cc(I)c1O)c1ccc(Cl)cc1`, the MIC is 15.6 µM (≈ 8.26 µg/mL) in the assay on Enterococcus faecalis [1]; above 500 µM with Escherichia coli [2]; 15.6 µM (≈ 8.26 µg/mL) with Enterococcus faecalis [3]; 62.5 µM (≈ 33 µg/mL) in the assay with Staphylococcus aureus [4]; above 500 µM in the assay on Escherichia coli [5]; 31.2 µM (≈ 16.5 µg/mL) in the assay with Staphylococcus aureus [6]. Also, the MIC in the assay with Staphylococcus aureus [7] amounted to 62.5 µM (≈ 33 µg/mL); in assay [8] it was 15.6 µM (≈ 8.26 µg/mL); in the assay with Staphylococcus aureus [9], 31.2 µM (≈ 16.5 µg/mL); in assay [10], 15.6 µM (≈ 8.26 µg/mL). Also, the half-inhibitory concentration (IC50) in the assay with HepG2 was 52.2 µM.
For `CCN1CCN(C(=O)N[C@@H](C(=O)N[C@@H]2C(=O)N3[C@@H]2SC(C)(C)[C@@H]3C(=O)O)c2ccccc2)C(=O)C1=O` [PIPERACILLIN SODIUM], the MIC in the assay with Enterococcus faecalis [3] was 7.41 µM; in the assay on Escherichia coli [5], 3.71 µM; in the assay on Staphylococcus aureus [6] it was 1.85 µM; in assay [8], above 59.3 µM; with Staphylococcus aureus [9], 14.8 µM.
For `O=C(NNC(=O)c1cc(I)cc(I)c1O)c1ccccc1`, the concentration for half-maximal inhibition (IC50) in the assay with HepG2 is 98 µM.
On the same count and under the same terms, to `O=C(NNC(=O)c1cc(I)cc(I)c1O)c1ccc(C(F)(F)F)cc1` belongs 167 µM; to `O=C(NNC(=O)c1cc(I)cc(I)c1O)c1ccc(Br)cc1`, 62.8 µM.

For the origin of these results see ChEMBL document CHEMBL4811275, “Iodinated 1,2-diacylhydrazines, benzohydrazide-hydrazones and their analogues as dual antimicrobial and cytotoxic agents” (Bioorg Med Chem, 2021).
